Test system: MS2 coat protein
Assay: apparent Kd, MS2 coat protein; higher = weaker binding; RNA-MaP array; FMN 200 µM where present
Method in brief: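 Apparent Kd: the median of filtered binding-curve fits from single clusters. Designs were transcribed on Illumina sequencing-chip clusters by stalled E. coli RNA polymerase and titrated with SNAP-549-labelled MS2 coat protein from 0.7 or 1.5 nM, doubling to 3 µM, in 100 mM Tris-HCl pH 7.5, 80 mM KCl, 4 mM MgCl2, BSA, DTT, yeast tRNA and Tween-20. Each series ran without and then with constant ligand, and green signal was normalised to red-channel RNA signal and control-cluster median Fmax.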

[1] = designed as: OFF switch for flavin mononucleotide, no ligand
[2] = ligand present: flavin mononucleotide, designed as: OFF switch for flavin mononucleotide
[3] = designed as: ON switch for flavin mononucleotide, no ligand
[4] = ligand present: flavin mononucleotide, designed as: ON switch for flavin mononucleotide

Row | Sequence | apparent Kd [1] [nM] | apparent Kd [2] [nM] | apparent Kd [3] [nM] | apparent Kd [4] [nM]
1 | GCCUCACAUGAGGAUCACCCAUGUCAGGAUAUAGGAGGCAGUAGAUAUCCUACCGCCGCUAGAAGGGACUGGCA | 49.1 | 131 | – | –
2 | GGGUGCUCACCGCCUUAACAUGAGGAUCACCCAUGUGGAGUGCAGGAUAUACGUCUCUAUCAUACGUAGAAGGGCACCGCGCAG | 5.45 | 5.9 | – | –
3 | AGAUAACACCAGAAGGACAUGAGGAUCACCCAUGUAGGAUAUGGGCAUCACUCGAGAAAGAAAAGACCAAGUGGACACGCGGUC | – | – | 117 | 10.7
4 | GGUCCAUCAUGAGGAUAUGGCACCUUAUUGGUGCCAGAAGGCAUGUCUUUAGACAUGAGGAUCACCCAUGUAAUAAAUUGGACC | – | – | 1150 | 76.5
5 | AAGAAGUGAGGAUAUGUAUCAGUAUAGUUGCCUAUACUGAUGUAGAAGGCACAUGAGGAUCACCCAUGUCCUAA | 20.8 | 25 | – | –
6 | AAAAAGUCAGGAUAUCGGAAAAAAAAAAAAAAAAAAAAAAACGAGAAGGGACAUGAGGAUCACCCAUGUAAAAA | 55.8 | 68.2 | – | –
7 | UACCACGUUUGAUUAGGCGUGACAUGAGGAUCACCCAUGUGUCAGGAUAUACAUGGGCGGGCCCAGUAGAAGGGACUUAAUAGC | – | – | 327 | 65.1
8 | UAAAAGACUAGCAAAUAAGUUCCACAUGAGGAUCACCCAUGUCAGGAUAUGAGCAGCAAAGCUGCUCAGAAGGGACAGCUAGUC | 5.53 | 6.99 | – | –
9 | GUCGUGUGAGGAUAUCUGAUGUCUAACUUCGGUUAGACAUCAGAGAAGGCACAUGAGGAUCACCCAUGUCCGAC | 195 | 298 | – | –
10 | UUUUCCAAUCAAGGAUAUGUAUUAAAGAUUUGAAAACAUGAGGAUCACCCAUGUAUAUGGUGGGAACAGAAGGUGAAUAAGUAA | 221 | 231 | – | –
11 | UUAUUUAUACAAGGAUAUCAAUUAUAUACACAUCCUACAUGAGGAUCACCCAUGUUUUAUUUUUUUGAGAAGGUGUAUUGUCGG | – | – | 21.2 | 27.6
12 | UAGAUGGGAGGAUAUACAUAGAUACAGAUUCAUGUAGUGCUACAUGAGGAUCACCCAUGUAGAAGGCCCGUCUU | 33 | 355 | – | –
13 | ACAUACUCUCGAGGAUAUCGUAUAAUUAUUAAACGAGAAGGCGAUUGUUUAUUUCUAAUACACGACAUGAGGAUCACCCAUGUA | – | – | 27.1 | 25.4
14 | GUCGUGUGAGGAUAUCGAUUAUGGAAGUCUAGAUCCAUACGCGAGAAGGCACAUGAGGAUCACCCAUGUAAUGG | 337 | 96.1 | – | –
15 | UGUCCAUAGCAGAAGGACAUGAAUAACCAUGAAAACAUGAGGAUCACCCAUGUAGGAUAUGCUAUGGACUAAGAGCGAAAGCUC | 15 | 175 | – | –
16 | UGAUAGCACAGAGGAUAUGCGUUGUGUUAUCUCUACAUGAGGAUCACCCAUGUAGAAGGCUGUGCUAUCUAAGUCGGAAACGAU | 5.57 | 7.16 | – | –
17 | ACUUUAGUAUCACAUGUAUUACAUGAGGAUCACCCAUGUUACUAGGAUAUGUAUUAGAAUUUACAACAGAAGGAGUUAAUUUGU | 7.92 | 7.59 | – | –
18 | GCGUUGAACGAGAAGGCCAAUACAUGAGGAUCACCCAUGUUUAGAUGUUUUGGAGGAUAUCGUACGUCGUCUCAUGAGCAACGC | 6.68 | 7.92 | – | –
19 | UGGACGGGAGGAUAUACAUGAGGAUCACCCAUGUAAAAUUGUAUAAUAUAUAGUUCGUGUAGAAGGUUUGUUUU | 49.6 | 44.7 | – | –
20 | CGUAUACAUGAGGAUCACCCAUGUAAGGAUAUGCUUUAUUAUUAUUAUUAUUAUUGUUGCAGAAGGUACAUUGC | 19 | 17.7 | – | –
21 | GGAUUACAUGAGGAUCACCCAUGUGAGGAUAUCGAUGUCCUCAGUCAAGUGCGGGACUCGAGAAGGCACUUGGA | 64.2 | 32 | – | –
22 | GACUGAUUGUAGAAGGUACUUAAUACUCAUGUAACAUGAGGAUCACCCAUGUAUCACCCAUAUUGUAAGGAUAUACAUAUCUCA | – | – | 337 | 167
23 | CCUAUGUGAGGAUAUCACUGGUCUUUUCAUUGGAUGAUUAGUGAGAAGGCACAUGAGGAUCACCCAUGUCGGUG | 28.9 | 24.2 | – | –
24 | GUCAGCUCGUGAGGAUAUACAUGUGCUGGAGACAGCACUAAAGAUUUCACAUGAGGAUCACCCAUGUAGAAGGCACGAGCUGAU | 16.4 | 37.4 | – | –
25 | AAGAGAAAAGCAGGAUAUCUAUUGGCUCCUUAACAUGAGGAUCACCCAUGUAGAGAAGGGCUAAGACCGACUCUUCGGAGUUGA | 7.07 | 20.6 | – | –
26 | AUUCAGUCAGGAUAUCGUUAAUUUAAUUGUUUGUUUUAGUUCGAGAAGGGACAUGAGGAUCACCCAUGUACUUU | 20.2 | 19.3 | – | –
27 | GUGUACUGAGGAUAUACAUGAGGAUCACCCAUGUGAAUAAGAUAGAAUAAGAUAAAGUGUAGAAGGCAGAGUGU | 40.8 | 35.4 | – | –
28 | UGGUACAUGGGAGGAUAUGGGUUGAUAACAUGAGGAUCACCCAUGUUAAAUAUCGCGAGAGCGAACUAGAAGGCCCAUGUACCU | – | – | 715 | 45.1

Row | Sequence | apparent Kd [1] [nM] | apparent Kd [2] [nM] | apparent Kd [3] [nM] | apparent Kd [4] [nM]
29 | GUAGCACAAACAAAUGUAACAUGAGGAUCACCCAUGUGUUAUGAGGAUAUGGAUGUGAAGUUAAUCCAGAAGGCAUUAUGCUAC | – | – | 18.6 | 11.3
30 | ACAUCUAGAGGAUAUACAUGAGUGAUACACGUAUUUCCACUACAUGAGGAUCACCCAUGUAGAAGGCUAGAUGA | 50 | 16.9 | – | –
31 | AUUAUUAUAAAUUAAGGAAGAAUCAGAAGGCGUUACAUGAGGAUCACCCAUGUUUUGUAUAGUAACGAGGAUAUGAUAUGGAAA | 17.5 | 14 | – | –
32 | AGCCGUGUACAGAAGGGCGACAUGAGGAUCACCCAUGUCUCCUUGUUGGUCGUAGGAUAUGUACCGUGGCUCUCUACUGUGGGA | 5.96 | 7.28 | – | –
33 | GUCGGAAACGACAAAAGUAGCAUAGGAGAAGGCAUGUCAUAAGACAUGAGGAUCACCCAUGUGCAUGAGGAUAUCCUAUGCUAC | – | – | 5.53 | 4.98
34 | GGAUCGUAUGUGAGGAUAUACCACUGGAUACAGUGGUAGAAGGCACAUGAGGAUCACCCAUGUCCUAUCGAUCC | 146 | 196 | – | –
35 | AAAAAACAUGAGGAUCACCCAUGUGAGGAUAUGCUAAAAAAAUCCGCAUGAAAAAAUAGCAGAAGGCACAUAAA | 32.9 | 106 | – | –
36 | CUUGUGUGAGGAUAUGACAAUGGUAUCUUCGGAUACCAUUGUCAGAAGGUACAUGAGGAUCACCCAUGUAGAUC | 91 | 140 | – | –
37 | UUGCCUCAGAACAUGAGGAUCACCCAUGUGCUGCGGGCAACGUAGGAUAUGAUGGUUUGAUACCAUCAGAAGGAUGAUGGUACC | – | – | 5.4 | 5.21
38 | CCUGUGGCAUGAGGAUAUGGUCAGCUUUGCUGACCAGAAGGCAUGUCAAUAGACAUGAGGAUCACCCAUGUAGUUAACACAGGA | – | – | 535 | 42.6
39 | GAGGUAUUCGUAGGAUAUCCGUCGCCACCGUGUGGAGAAGGACGAACAUGAGGAUCACCCAUGUAUCAUGGUGUGGACGCUUUC | 71.5 | 82.8 | – | –
40 | AUCAGCUCGUGAGGAUAUACAUGAUAGAUCGAUUAAUUAAUUAAUUUAACAUGAGGAUCACCCAUGUAGAAGGCACGAGCUGAU | 56.1 | 61.7 | – | –
41 | UUGAGGUGCAAGAAGGGUCACAUGAGGAUCACCCAUGUCAUGUGAAGUCUCGAGAUUUUAUGUGGAUAGGAUAUUGCACCGAAC | – | – | 203 | 113
42 | AAAAUACAUGAGGAUCACCCAUGUGAGUCGAACGCAGGAUAUCGCCGUUGAAAAGGGCGGCGAGAAGGGUGCCGAA | – | – | 62.5 | 46.8
43 | ACCCAGUUUUGCACUACAUGAGGAUCACCCAUGUGAGCGAGCAGAAGGACGAUGGGUGGAAAAUCGUAGGAUAUGCACUGGGUA | – | – | 47.2 | 12.6
44 | CGCUGGACUGAGAAGGCCAUGUGGGACGCGAACAGUGAUGUUAGGGCAUGGAGGAUAUCAGACAUGAGGAUCACCCAUGUAACC | – | – | 392 | 38
45 | GGUUUAGGCGAAGGAUAUCCGUCGCGAGAUACUGGAGAAGGUCGCCUUAAUACAUGAGGAUCACCCAUGUGGCGGGUGAACCAC | 326 | 47.6 | – | –
46 | GUGUACAGAGGAUAUACACGAGGAGUUACGAAAGUAACUUCACAUGAGGAUCACCCAUGUAGAAGGCUGUACAC | 25.3 | 36.6 | – | –
47 | AGUUAAUAUCGAGGAUAUAAGUCUAAGACAUGAGGAUCACCCAUGUAUGUCUUAGAAGGCGAUAUUAACAGCAUGUUACAUGCA | – | – | 53.2 | 9.67
48 | GGGUUUGGAGGAUAUACAAUGGGUUUGGGAAACCGGGCCCUACAUGAGGAUCACCCAUGUAGAAGGCCGGGCCC | 14.8 | 15.8 | – | –
49 | UUCGCUAAGGUGUAGCGAGGCUCGCAAGAAGGGUGAUGCACAUGAGGAUCACCCAUGUAAGCCUUACAGGAUAUUGCUUGCCGA | – | – | 509 | 40.7
50 | ACAUGAGGAUCACCCAUGUAUACAUAGGAUAUUGGUGAUCAGGGAUGUUUUACAGGAUAUGUCUGCGAGAAGGAUGCAAGUUGU | – | – | 360 | 70.4
51 | GCACAUGAUACAGGAUAUGUUUUUUAAUUUAUUAUGAGUUAUAUAUUAUUUACAGAAGGGUAUACAUGAGGAUCACCCAUGUGC | 40.9 | 31.4 | – | –
52 | GGCCGAAUGGUCUAGGUGCACUUACAUGAGGAUCACCCAUGUCAGGAUAUCUUACGGGUCUCGUAAGAGAAGGGACAUCGCUAU | 52.2 | 215 | – | –
53 | CCUCCCUGAGGAUAUCCACCCUCAUACAUGAGGAUCACCCAUGUUCAACCCUGGGUUCCCGGAGAAGGCAGCUUCC | 260 | 263 | – | –
54 | GGUGCGUUUGUGAGGAUAUGCUGGUCCUUGGUUCGGCAGAAGGCACAUGAGGAUCACCCAUGUGGUGUCGUACC | 16.7 | 48.8 | – | –
55 | UCAUUUCUGAAAGGAUAUUAAUUCAUGACGAUACAUGAGGAUCACCCAUGUUAAGAAGGUUCAAAUACAAAUAAUGCAUUGUUC | 13.2 | 11.1 | – | –
